Active and inactive are the calls of the source. The rule behind the calls is not given here.
Tests used:
[1] = Inhibition of telomerase by TRAP assay; parameters: species or system Homo sapiens
In short: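 Cell-free modified TRAP using A2780 ovarian carcinoma extract, 0.04 μg protein. TS primer extended in TRAP buffer pH 8.3 with 68 mM KCl, 1.5 mM MgCl2, 50 μM dNTPs and [32P]dCTP, agent up to 50 μM final, 20 min at 25 °C. Then 31 PCR cycles; products read by denaturing gel phosphorimaging or filter scintillation counting.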

[2] = Dissociation constant, pKa of the compound; type: physicochemical
In short: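 UV titration across pH. Molar extinction coefficient read at the two wavelengths where ε changes most between acidic and basic solution, then plotted against pH. pKa taken as the pH midway between the horizontal sections of the curve.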

[3] = species: Homo sapiens; assay: Induction of G-quadruplex in G-rich human telomere 21 DNA assessed as circular dichroism spectral change at 50 uM
In short: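 Telo21 at 5 μM strand in 10 mM Tris-HCl pH 7.4, no metal ions, compound at 50 μM. Annealed at 90 °C, cooled slowly, held at 4 °C for several hours. CD recorded 320–200 nm, 16 scans at 100 nm/min, 1 nm bandwidth, buffer baseline subtracted.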

[4] = species: Homo sapiens; assay: Destruction of parallel G-quadruplexes in mixed G-quadruplex human telomere 21 DNA in presence of 0.1 M potassium
[5] = species: Homo sapiens; assay: Induction of G-quadruplex in G-rich human telomere 21 DNA in presence of 100 mM K+ ions by EMSA
In short: (§1)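 Native-gel shift of 20 μM telo21 in 10 mM Tris-HCl pH 7.4, with or without 100 mM KCl, heated 95 °C for 10 min then cooled. Compound titrated in at increasing concentrations and incubated 4–8 h at room temperature. Run on native 15% PAGE in TBE for 2 h, silver-stained; G-quadruplex and single-strand bands scored.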

[6] = species: Homo sapiens; assay: Induction of G-quadruplex in G-rich human telomere 21 DNA by EMSA; in short: as §1

SMILES	IC50 [1]	pKa [2]	Activity [3]	Activity [4]	Activity [5]	Activity [6]
c1ccc2nc3c(cc2c1)[nH]c1ccccc13 [QUINDOLINE]	> 138 µM	4.2	–	–	–	–
CN(C)CCCNc1c2ccccc2nc2c1[nH]c1ccccc12	0.44 µM	8.4	Active	–	–	–
CN(C)CCNc1c2ccccc2nc2c1[nH]c1ccccc12	1.12 µM	8.3	Active	–	–	–
CN(C)CCCNc1c2ccccc2nc2c1oc1ccccc12	3.29 µM	8.3	Active	–	–	–
OCCNc1c2ccccc2nc2c1[nH]c1ccccc12	2.35 µM	8.3	Active	–	–	–

Now from value to compound:

IC50 [1]	pKa [2]	Activity [3]	Activity [4]	Activity [5]	Activity [6]	SMILES
7.11 µM	8.2	Active	–	–	–	CN(C)CCNc1c2ccccc2nc2c1oc1ccccc12
8.12 µM	8.2	Active	–	–	–	OCCCNc1c2ccccc2nc2c1oc1ccccc12
1.55 µM	8.3	Active	–	–	–	OCCCNc1c2ccccc2nc2c1[nH]c1ccccc12
0.55 µM	8.4	Active	Active	Active	Active	c1ccc2c(NCCN3CCOCC3)c3[nH]c4ccccc4c3nc2c1
4.38 µM	8.2	Active	–	–	–	c1ccc2c(NCCN3CCOCC3)c3oc4ccccc4c3nc2c1
12.3 µM	8.2	Active	–	–	–	OCCNc1c2ccccc2nc2c1oc1ccccc12
